The source made the active and inactive calls. The calls are words filed in the database; no cut-off is given here.
Columns and labels:
SH-SY5Y [1] = assay: Ionophoric activity in human SH-SY5Y cells assessed as increase in cellular Fe uptake at 20 uM after 6 hrs by ICP-MS analysis relative to vehicle-treated control; format: functional, cell-based
Outline: (§1)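 SH-SY5Y neuronal cells exposed to each compound at 20 μM for 6 h. Cellular Zn, Cu and Fe content then determined by ICP-MS and compared with untreated control level.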

[2] = Reversal of Zn-induced human soluble amyloid beta (1 to 42) aggregation after 30 mins by bis-ANS-based fluorometric analysis
Outline: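 Soluble Aβ oligomer aggregation monitored fluorometrically with bis-ANS.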

SH-SY5Y [3] = assay: Ionophoric activity in human SH-SY5Y cells assessed as increase in cellular Zn uptake at 20 uM after 6 hrs by ICP-MS analysis relative to vehicle-treated control; format: functional; outline: as §1
SH-SY5Y [4] = assay: Ionophoric activity in human SH-SY5Y cells assessed as increase in cellular Cu uptake at 20 uM after 6 hrs by ICP-MS analysis relative to vehicle-treated control; format: functional; outline: as §1

Structure (SMILES)	Activity (SH-SY5Y [1])	EC50 [2]	Activity (SH-SY5Y [3])	fold change (FC) (SH-SY5Y [3])	fold change (FC) (SH-SY5Y [4])	Activity (SH-SY5Y [4])
Oc1c(Cl)cc(Cl)c2ccc(COCCF)nc12	inactive	2400 nM				
Oc1cccc2nccnc12	inactive		inactive			
Oc1c(Br)cc(F)c2cccnc12		3700 nM		>2	6	
Oc1c(F)cc(Br)c2cccnc12		3500 nM				
Oc1c(F)cc(I)c2cccnc12		2300 nM				
Oc1c(Cl)cc(Cl)c2ccc(COCCCCF)nc12	inactive	2000 nM				Active
Oc1cccc2cc[nH]c12	inactive		inactive			
Oc1c(I)cc(F)c2cccnc12		2500 nM		>2	6	
Oc1c(F)ccc2cccnc12	inactive		inactive			Active
CN(C)Cc1ccc2c(Cl)cc(Cl)c(O)c2n1		2000 nM	Active			Active
Oc1c(F)cc(Cl)c2cccnc12		4900 nM				
Oc1cc(F)cc2cccnc12	inactive		inactive			Active
CN(Cc1cn(CCF)nn1)Cc1ccc2c(Cl)cc(Cl)c(O)c2n1	inactive	2300 nM		>2		
COc1cccc2ccc(Cl)nc12	inactive		inactive			
Oc1c(I)cc(Cl)c2cccnc12 [CLIOQUINOL]		1800 nM	Active			Active
Oc1cccc2cc(F)cnc12	inactive		inactive			Active
CN(Cc1cn(CCCF)nn1)Cc1ccc2c(Cl)cc(Cl)c(O)c2n1	inactive	4500 nM		>2		
Oc1cccc2cccnc12	inactive		inactive			Active
Oc1ccc(F)c2cccnc12	inactive		inactive			Active
CN(Cc1cn(CCCCF)nn1)Cc1ccc2c(Cl)cc(Cl)c(O)c2n1	inactive	2800 nM		>2		
Oc1cccc2ccc(F)nc12	inactive	> 120000 nM	inactive			inactive
Oc1ccccc1/N=C/c1ccc(F)cc1	inactive	15400 nM	inactive			
Oc1c(Cl)cc(F)c2cccnc12		5200 nM		>2	6	

Reference: ChEMBL document CHEMBL3632536, “Novel Fluorinated 8-Hydroxyquinoline Based Metal Ionophores for Exploring the Metal Hypothesis of Alzheimer's Disease” (ACS Med Chem Lett, 2015)
